# Laboratory results reported in ChEMBL document CHEMBL1153726, “Synthesis and anticancer activity of sclerophytin-inspired hydroisobenzofurans” (Bioorg Med Chem Lett, 2009).
# Experiments:
# Format in all cases: functional
# OVCAR-8 = assay: Growth inhibition of human OVCAR8 cells after 96 hrs by MTT assay; conditions: OVCAR-8, 96 h, read-out: TGI
# In short: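 Tested in the NCI 60-cell-line panel in five-dose format; GI50 and LC50 values reported for each cell line.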
# NCI/ADR-RES = assay: Growth inhibition of human NCI/ADR-RES cells after 96 hrs by MTT assay
# In short: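 Run in the NCI 60 human tumour cell line panel as a five-dose assay. GI50 and LC50 were reported for each cell line.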
# ACHN [1] = assay: Growth inhibition of human ACHN cells after 96 hrs by MTT assay
# CAKI-1 [2] = assay: Growth inhibition of human Caki1 cells at 10 uM after 96 hrs by MTT assay; design: scale not given: the % may be the effect or the level left
# MOLT-4 = assay: Growth inhibition of human MOLT4 cells at 10 nM after 96 hrs by MTT assay; design: scale not given: the % may be the effect or the level left
# K562 = assay: Growth inhibition of human K562 cells at 10 nM after 96 hrs by MTT assay; design: scale not given: the % may be the effect or the level left
# CAKI-1 [3] = assay: Growth inhibition of human Caki1 cells at 1 uM after 96 hrs by MTT assay; design: scale not given: the % may be the effect or the level left
# SK-OV-3 = assay: Growth inhibition of human SKOV3 cells at 1 uM after 96 hrs by MTT assay; design: scale not given: the % may be the effect or the level left
# [4] = Growth inhibition of human Hs 578T cells at 100 nM after 96 hrs by MTT assay; design: scale not given: the % may be the effect or the level left
# ACHN [5] = assay: Growth inhibition of human ACHN cells at 100 nM after 96 hrs by MTT assay; design: scale not given: the % may be the effect or the level left
# A498 [6] = assay: Growth inhibition of human A498 cells at 100 nM after 96 hrs by MTT assay; design: scale not given: the % may be the effect or the level left
# M14 = assay: Growth inhibition of human M14 cells at 100 nM after 96 hrs by MTT assay; design: scale not given: the % may be the effect or the level left
# Malme-3M [7] = assay: Growth inhibition of human MALME-3M cells at 100 nM after 96 hrs by MTT assay; design: scale not given: the % may be the effect or the level left
# HOP-92 [8] = assay: Growth inhibition of human HOP92 cells at 100 nM after 96 hrs by MTT assay; design: scale not given: the % may be the effect or the level left
# RXF 393 = assay: Growth inhibition of human RXF393 cells at 10 nM after 96 hrs by MTT assay; design: scale not given: the % may be the effect or the level left
# A498 [9] = assay: Growth inhibition of human A498 cells at 10 nM after 96 hrs by MTT assay; design: scale not given: the % may be the effect or the level left
# 786-0 = assay: Growth inhibition of human 786-0 cells at 10 nM after 96 hrs by MTT assay; design: scale not given: the % may be the effect or the level left
# OVCAR-4 = assay: Growth inhibition of human OVCAR4 cells at 10 nM after 96 hrs by MTT assay; design: scale not given: the % may be the effect or the level left
# SK-MEL-5 = assay: Growth inhibition of human SK-MEL-5 cells at 1 uM after 96 hrs by MTT assay; design: scale not given: the % may be the effect or the level left
# Malme-3M [10] = assay: Growth inhibition of human MALME-3M cells at 1 uM after 96 hrs by MTT assay; design: scale not given: the % may be the effect or the level left
# U-251 = assay: Growth inhibition of human U251 cells at 1 uM after 96 hrs by MTT assay; design: scale not given: the % may be the effect or the level left
# SNB-75 = assay: Growth inhibition of human SNB75 cells at 1 uM after 96 hrs by MTT assay; design: scale not given: the % may be the effect or the level left
# HCT-116 = assay: Growth inhibition of human HCT116 cells at 1 uM after 96 hrs by MTT assay; design: scale not given: the % may be the effect or the level left
# COLO 205 = assay: Growth inhibition of human COLO205 cells at 1 uM after 96 hrs by MTT assay; design: scale not given: the % may be the effect or the level left
# HOP-92 [11] = assay: Growth inhibition of human HOP92 cells at 1 uM after 96 hrs by MTT assay; design: scale not given: the % may be the effect or the level left
# [12] = read-out: LC50 (the source's name)
# [13] = read-out: Log10GI50 (converted)
# [14] = read-out: Log10LC50 (converted)
structure (smiles),measurement,setting,value
C=C(C)[C@H]1CC=C(C)C2=CO[C@@H](c3ccccc3F)[C@@H]21,TGI,OVCAR-8,30.6 µM
same,GI50,NCI/ADR-RES; read-out: GI50,3.67 µM
same,CC50,NCI/ADR-RES; [12],56.1 µM
same,GI50,NCI/ADR-RES; [13],3.63 µM
same,CC50,NCI/ADR-RES; [14],56.2 µM
same,TGI,NCI/ADR-RES; read-out: Log10TGI (converted),17.8 µM
same,TGI,NCI/ADR-RES; read-out: TGI,17.9 µM
same,GI50,ACHN [1]; read-out: GI50,6.39 µM
same,CC50,ACHN [1]; [12],43.8 µM
same,GI50,ACHN [1]; [13],6.46 µM
same,CC50,ACHN [1]; [14],43.7 µM
same,TGI,ACHN [1]; read-out: Log10TGI (converted),19.1 µM
same,TGI,ACHN [1]; read-out: TGI,19 µM
same,Activity,CAKI-1 [2],-25%
same,Activity,MOLT-4,100%
same,Activity,K562,95%
same,Activity,CAKI-1 [3],37%
same,Activity,SK-OV-3,59%
same,Activity,[4],67%
same,Activity,ACHN [5],97%
same,Activity,A498 [6],88%
same,Activity,M14,80%
same,Activity,Malme-3M [7],74%
same,Activity,HOP-92 [8],43%
same,Activity,RXF 393,85%
same,Activity,A498 [9],91%
same,Activity,786-0,92%
same,Activity,OVCAR-4,86%
same,Activity,SK-MEL-5,21%
same,Activity,Malme-3M [10],19%
same,Activity,U-251,18%
same,Activity,SNB-75,35%
same,Activity,HCT-116,15%
same,Activity,COLO 205,50%
same,Activity,HOP-92 [11],-14%
